# Bioassay records (PubChem BioAssay)
# Rows were chosen to be rich in hits. Some 3.7% of all compounds tested hit in one or more screens of this group.
# rCAG RNA binder: molecules binding r(CAG) RNA repeats. hit rate 1.3% among 370,000. r(CAG) RNA repeat, TO-PRO-1 dye displacement fluorescence. AID 651821. inhibition, % at 3 µM;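 active means inhibition above the plate cutoff, the mean of all test compounds on that plate plus 3 SD, cut at about 35% in these data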;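 further: 0% = DMSO alone and 100% = 100 µM mitoxantrone as full dye displacement; higher means more dye released from RNA so lower well fluorescence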
# TAAR1 ag: agonists of human TAAR1 | Q96RJ0 | CHO RD-HGA16 TAAR1, Fluo-8 calcium fluorescence; vehicle wells 0%, saturating PEA agonist 100% | activation, % at 3 µM | hit rate 0.99% among 360,000 | AID 624467;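 active means activation above the mean activation of all test compounds in the run plus 3 SD, cut at about 38% in these data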
# Target sequence (Q96RJ0 whole entry, looked up): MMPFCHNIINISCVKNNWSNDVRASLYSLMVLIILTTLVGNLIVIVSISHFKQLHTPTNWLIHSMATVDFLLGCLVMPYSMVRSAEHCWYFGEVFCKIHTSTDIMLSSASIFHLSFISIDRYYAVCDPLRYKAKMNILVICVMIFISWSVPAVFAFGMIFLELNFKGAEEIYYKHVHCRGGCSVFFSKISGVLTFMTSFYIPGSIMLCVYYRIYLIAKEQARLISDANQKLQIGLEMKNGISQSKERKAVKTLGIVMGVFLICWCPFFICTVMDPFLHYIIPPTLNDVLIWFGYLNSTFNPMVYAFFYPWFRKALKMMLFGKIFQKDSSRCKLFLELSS
#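 Test system: RD-HGA16 (CHO) cells co-expressing Gα16 and hTAAR1; dosing: one-point dosing at 3 µM (nominal); timing: 17-24 h seeding, 75 min 37 °C dye, 30 min RT; signal: kinetic Fluo-8 calcium fluorescence; read-out basis: % activation relative to PEA EC100 response; controls: DMSO and PEA EC100; replicates: n 1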
# TAAR1 antagonist: human TAAR1 antagonism | inhibition, % at 3 µM | AID 624466 | CHO RD-HGA16 TAAR1, Fluo-8 calcium fluorescence, antagonist | hit rate 1.5% among 360,000;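 active means inhibition above a per-plate cutoff, the mean inhibition of test compounds on that plate plus 3 SD, cut at about 49% in these data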;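 further: 0% = DMSO plus EC80 beta-PEA response and 100% = DMSO alone without agonist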
#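 Test system: RD-HGA16 CHO cells with stable hTAAR1 and Gα16 / Probe or stimulus: EC80 β-phenethylamine stimulus / Times: seeding 17-24 h prior, 75-min 37 °C, 30-min RT dye loading / Detection: Fluo-8 calcium-sensitive fluorescence / Read-out basis: % inhibition scaled between DMSO and EC80 PEA controls / Repeats: singlicate, one well per test compound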
# NS3 helicase inh: blocks Hepatitis C virus NS3 helicase unwinding; NS3 helicase DNA unwinding, Cy5 molecular beacon fluorescence; inhibition, % at 10.9 µM; hit rate 0.56% among 290,000;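 active means inhibition above the mean of all tested compounds plus 3 SD, set per campaign, cut at about 35% in these data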;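 further: 0% = DMSO wells and 100% = thioflavine S control wells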
#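 System: HCV NS3 helicase fragment; control set: DMSO and thioflavine S; technique: Cy5 fluorescence at 0 and 60 min, beacon hairpin quenching; reagent: beacon DNA duplex substrate plus ATP; replicates: singlicate; schedule: 1 h reaction at 25 °C, ATP-initiated; medium: MOPS buffer pH 6.5 with MgCl2, DTT, Tween20, BSA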
# HCV core dimer: HCV core protein dimerization inhibition | AID 1899 | hit rate 0.33% among 300,000 | TR-FRET GST/Flag-core106 dimerization, 1536-well | inhibition, % at 5 µM;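 active means inhibition above the mean of all tested compounds plus 3 SD, set per screening campaign, cut at about 45% in these data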
#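 assay system = GST-tagged and Flag-tagged HCV core protein residues 1-106 | controls = unlabelled core106 and no-GST-core106 wells | incubation = compound-protein-antibody incubation 4 h at 22.5 °C | probe or stimulus = Eu donor and XL665 acceptor anti-tag antibodies | read-out = % inhibition based on acceptor/donor emission ratio | signal = TR-FRET 671 and 617 nm emission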
# * hit, by the source's call; · = no result shown.
SMILES,rCAG RNA binder,TAAR1 ag,TAAR1 antagonist,NS3 helicase inh,HCV core dimer
O=[N+]([O-])c1ccc(Nc2ccccc2)c2nonc12,5,6,10,11,-10
CCCCC(=O)Nc1ncc(S(=O)(=O)c2ccc([N+](=O)[O-])cc2)s1,5,55*,0,4,13
COc1cccc2cc(C(=O)CS(=O)(=O)c3ccc(Cl)cc3)c(=O)oc12,47*,15,-3,17,-1
Cc1ccc(C(=O)Nc2nc(-c3ccc([N+](=O)[O-])cc3)cs2)o1,4,4,0,-8,52*
OC(CCN1CCCCC1)(c1ccccc1)C1CC2C=CC1C2 (stereo not drawn),2,·,·,·,·
COc1ccc(-c2nn(-c3ccccc3)cc2/C=C(\C#N)C(N)=O)cc1[N+](=O)[O-],4,1,15,2,54*
Cc1ccc(/C([O-])=C(/C(=S)NCc2ccco2)[n+]2ccccc2)cc1,·,·,·,6,42
O=C(Nc1cccs1)Nc1ccc(Br)cc1F,7,10,39,8,-9
COC(=O)C12C=C3CC(c4ccc(OC)cc4)=C3C(=O)N1Cc1[nH]c3ccccc3c1C2 (stereo not drawn),9,·,·,·,·
CN1C(=O)c2cc(NC(=O)Nc3ccccc3F)ccc2OC[C@H]2O[C@@H](CC(=O)NCc3ccc(-c4ccccc4)cc3)CC[C@@H]21,10,·,·,·,·
O=C(Nc1cccc(-c2csc(Nc3ccc(Cl)cc3)n2)c1)c1cccc(C(F)(F)F)c1,40*,15,35,·,10
C#CCn1c(=NC(=O)c2ccc(S(=O)(=O)N3CCCc4ccccc43)cc2)sc2cc(S(N)(=O)=O)ccc21,-14,2,-42,7,52*
COc1nc(OC)nc(N2CCC(C(=O)N(C)Cc3ccccc3F)CC2)n1,-2,·,·,·,·
CC(=O)Nc1cc(-c2cccc(F)c2)cn2c(-c3ccc(F)cc3)cnc12,4,5,56*,·,·
O=C(CN1CCc2ccccc2C1)Nc1cccc(S(=O)(=O)N2CCCC2)c1,3,38*,-7,-21,16
COC(=O)C[C@@H]1CC[C@@H]2[C@H](COc3ccc(NC(=O)c4cccc(OC)c4)cc3C(=O)N2C)O1,2,·,·,·,·
O=C(OCC12CC3CC(CC(C3)C1)C2)c1ccc(NCc2cc(O)ccc2O)cc1,26,10,1,·,·
Cc1cc(C)cc(N2Cc3ccccc3C2)c1,2,1,-24,6,62*
O=S(=O)(c1ccccc1F)N1CCN(c2nc(-c3cccnc3)nc3ccccc23)CC1,6,13,57*,·,·
CCOC(=O)c1ccc(S(=O)(=O)Nc2ccccc2-c2nnn(CC)n2)cc1,-3,4,53*,-2,·
CC(=O)Nc1ccc(NC(=O)Nc2cccc(Cl)c2)cc1,2,40*,14,-7,-4
COc1cccc(-c2ccc(CC[C@H]3O[C@H]4CC[C@@H](CO)O[C@H]4C[C@H]3NS(C)(=O)=O)cc2)c1,7,·,·,·,·
O=C(Nc1cccnc1)c1ccc(Cl)c(S(=O)(=O)N2CCOCC2)c1,3,13,-12,-1,-4
COc1ccc(C(=O)/C=C/Nc2ccc(S(=O)(=O)Nc3cc(OC)nc(OC)n3)cc2)c(OC)c1,32,-1,-3,25,18
O=C(CSc1nc2nc(-c3cccs3)cc(C(F)(F)F)c2c(=O)[nH]1)Nc1ccc(F)c(F)c1,68*,7,3,32,5
SMILES,rCAG RNA binder,TAAR1 ag,TAAR1 antagonist,NS3 helicase inh,HCV core dimer
CC1=Nc2ccccc2/C1=C\c1sc(Nc2ccc(C)cc2)nc1O,28,4,41,1,-11
COc1ccc(CCNC(=O)CCN2C(=O)[C@@H]3Cc4ccccc4CN3C2=O)cc1OC,-5,16,50*,-3,6
Cc1ccc(-c2ccc(/C=N/N=C3/NC(=O)C(CC(=O)O)S3)o2)c([N+](=O)[O-])c1 (stereo not drawn),25,0,8,7,-2
O=c1oc2ccc(C#CC3(O)CCCCC3)cc2cc1-n1cc(-c2ccccn2)nn1,2,18,52*,·,·
COC(=O)C1CN(Cc2cn(Cc3ccc(Cl)cc3)nn2)CCS(=O)(=O)N1Cc1ccc(F)cc1 (stereo not drawn),1,·,·,·,·
COc1ccc(N2CCN(C(=O)c3cc4c(s3)CCCCC4)CC2)cc1,2,1,-4,·,·
COc1ccc(C(C(=O)NCC2CCCO2)N(Cc2ccccc2)C(=O)c2snc(C(N)=O)c2N)cc1OC (stereo not drawn),-1,12,21,4,1
COc1ccc(OC)c(C2=NS(=O)(=O)N(C)C(C(=O)NCc3cccs3)=C2)c1,2,43*,26,2,9
CN(C)S(=O)(=O)c1ccc(Nc2ccc(-c3ccc4c(c3)OCCO4)nn2)cc1,5,16,49*,-8,10
COc1cccc(N=Nc2ccc(O)c3ncccc23)c1,18,18,70*,16,-11
O=C(Nc1ccncc1)C1CCN(S(=O)(=O)c2ccc(Cl)c(C(F)(F)F)c2)CC1,1,48*,3,·,·
CCOC(=O)c1oc2ccc(S(=O)(=O)n3nc(-c4ccc(OC)cc4)cc3N)cc2c1C,10,-1,-15,-2,47*
NC1=NC(=Nc2cccc(S(N)(=O)=O)c2)c2ccccc21,-1,-3,-2,-3,2
O=C(NCCCc1ccccc1)C(=O)NCC1OCCN1S(=O)(=O)c1cc(F)ccc1F (stereo not drawn),1,1,-2,-2,19
CN1C(=O)c2cc(NC(=O)Nc3ccccc3)ccc2OC[C@H]2O[C@@H](CC(=O)NCc3ccc(-c4ccccc4)cc3)CC[C@@H]21,17,·,·,·,·
CCC(c1c[nH]c2ccccc12)c1cn(C)c2ccccc12 (stereo not drawn),6,·,·,·,·
C=CCn1c(C)cc(C2=NNC(=Nc3ccc(C)cc3)SC2)c1C,11,0,17,5,43
O=C(COc1ccccc1)Nc1nc(-c2ccc(S(=O)(=O)N3CCOCC3)cc2)cs1,17,20,55*,23,-17
COc1ccc(C(=O)C2(C(=O)Nc3cc(C)cc(C)c3)CC(c3ccccn3)=NO2)cc1 (stereo not drawn),9,·,·,·,·
N#Cc1c(NCCCO)nc(NCc2ccccc2)c2c1CCN(Cc1ccccc1)C2,-9,17,55*,-44,5
CCOc1ccc(CCNC(=O)c2cc3c(C)nccc3[nH]c2=O)cc1OCC,-6,13,51*,-4,0
Cc1ccc(-n2nnnc2SCC(=O)Nc2ccc3c(c2)COC3=O)cc1C,9,4,0,-2,49*
